Where two headings read alike, the source gives them in different places.
Columns and labels:
[1] = target: CYP3A4 (Homo sapiens, UniProt P08684); assay: Enzyme phenotyping, intrinsic clearance by retrograde calculation; assay type: in vitro ADME
[2] = single oral 0.25 mg, observed, cited from earlier work
[3] = target: T1, CYP2B6 (Homo sapiens, UniProt P20813); assay: Enzyme phenotyping, intrinsic clearance by retrograde calculation; assay type: in vitro ADME
T1 sequence (P20813 1-491): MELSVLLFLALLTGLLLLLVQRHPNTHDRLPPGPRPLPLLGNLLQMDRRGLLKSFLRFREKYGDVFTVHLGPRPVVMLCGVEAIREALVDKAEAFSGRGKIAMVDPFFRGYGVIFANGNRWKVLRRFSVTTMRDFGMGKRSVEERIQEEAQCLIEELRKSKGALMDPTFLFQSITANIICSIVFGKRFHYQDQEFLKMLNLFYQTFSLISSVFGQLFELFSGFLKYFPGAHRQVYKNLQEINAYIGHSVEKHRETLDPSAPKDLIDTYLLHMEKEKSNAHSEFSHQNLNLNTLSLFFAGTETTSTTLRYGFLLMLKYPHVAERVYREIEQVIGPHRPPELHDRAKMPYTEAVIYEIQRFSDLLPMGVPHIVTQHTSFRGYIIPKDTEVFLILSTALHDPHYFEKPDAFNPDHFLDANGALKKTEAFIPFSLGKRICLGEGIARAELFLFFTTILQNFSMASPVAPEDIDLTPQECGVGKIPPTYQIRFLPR

[4] = day 28, observed, cited from earlier work; for AUC(0–24 h) / Cmin: GM (CV%); for Cmax: GM (CV%; 90% CI)
[5] = target: CYP2C19 (Homo sapiens, UniProt P33261); assay: Enzyme phenotyping, intrinsic clearance by retrograde calculation; assay type: in vitro ADME
[6] = target: CYP2C9 (Homo sapiens, UniProt P11712); assay type: in vitro ADME
Procedure, shortened: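 Genotype-specific hepatic intrinsic clearance (CLint,h) was back-calculated from population PK total plasma clearance for each CYP2C9 genotype (*1/*1, *1/*2, *1/*3, *2/*2, *2/*3, *3/*3). Clearance was assumed to be entirely CYP-mediated hepatic metabolism, with purely passive hepatocyte uptake. CLint,h was split across CYP2C9, 3A4, 2B6, 2C8 and 2C19 by in vitro phenotyping fm. fu(mic) was set to 1. Values served as SimCYP PBPK inputs.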

[7] = cited from earlier work; for t1/2 / AUCinf / Cmax / Tmax: observed; for t1/2: GM (CV%); for AUCinf / Cmax: GM (CV%; 90% CI); for Tmax: median (range)
[8] = ref Novartis data on file, 5, cited from earlier work
[9] = target: T2, CYP2C8 (Homo sapiens, UniProt P10632); assay: Enzyme phenotyping, intrinsic clearance by retrograde calculation; assay type: in vitro ADME
T2 sequence (P10632 1-490): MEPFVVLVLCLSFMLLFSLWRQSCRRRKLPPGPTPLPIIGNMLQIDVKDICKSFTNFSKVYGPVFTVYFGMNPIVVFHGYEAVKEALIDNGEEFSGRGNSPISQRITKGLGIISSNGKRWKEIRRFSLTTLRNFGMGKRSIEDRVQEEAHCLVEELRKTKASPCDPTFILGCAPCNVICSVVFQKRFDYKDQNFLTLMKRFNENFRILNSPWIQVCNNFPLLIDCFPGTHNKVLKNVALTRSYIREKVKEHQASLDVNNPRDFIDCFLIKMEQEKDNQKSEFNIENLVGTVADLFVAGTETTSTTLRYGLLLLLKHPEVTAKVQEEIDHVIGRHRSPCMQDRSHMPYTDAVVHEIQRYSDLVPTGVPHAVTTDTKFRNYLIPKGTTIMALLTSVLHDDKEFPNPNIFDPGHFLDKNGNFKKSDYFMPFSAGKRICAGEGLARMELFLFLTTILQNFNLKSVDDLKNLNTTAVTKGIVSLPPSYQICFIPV

[10] = 0.3 mg solution p.o. single dose
[11] = 2.5 mg capsule p.o. single dose
[12] = 2.5 mg solution p.o. single dose
[13] = 17.5 mg capsule p.o. single dose

Chain of CYP2C9 (P11712 whole entry): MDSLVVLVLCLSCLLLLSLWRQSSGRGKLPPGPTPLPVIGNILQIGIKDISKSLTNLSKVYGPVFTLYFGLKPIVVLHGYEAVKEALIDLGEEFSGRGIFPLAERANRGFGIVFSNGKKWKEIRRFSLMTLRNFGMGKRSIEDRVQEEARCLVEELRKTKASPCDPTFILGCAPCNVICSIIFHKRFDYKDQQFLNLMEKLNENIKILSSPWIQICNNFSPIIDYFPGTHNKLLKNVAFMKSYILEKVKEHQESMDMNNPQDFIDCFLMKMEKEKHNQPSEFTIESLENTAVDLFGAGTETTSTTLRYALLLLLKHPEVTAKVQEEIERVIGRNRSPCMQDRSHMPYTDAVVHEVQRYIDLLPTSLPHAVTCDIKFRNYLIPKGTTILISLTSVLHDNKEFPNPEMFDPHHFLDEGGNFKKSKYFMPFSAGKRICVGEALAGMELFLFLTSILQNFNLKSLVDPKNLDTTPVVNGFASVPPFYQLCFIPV
Chain of CYP3A4 (P08684 whole entry): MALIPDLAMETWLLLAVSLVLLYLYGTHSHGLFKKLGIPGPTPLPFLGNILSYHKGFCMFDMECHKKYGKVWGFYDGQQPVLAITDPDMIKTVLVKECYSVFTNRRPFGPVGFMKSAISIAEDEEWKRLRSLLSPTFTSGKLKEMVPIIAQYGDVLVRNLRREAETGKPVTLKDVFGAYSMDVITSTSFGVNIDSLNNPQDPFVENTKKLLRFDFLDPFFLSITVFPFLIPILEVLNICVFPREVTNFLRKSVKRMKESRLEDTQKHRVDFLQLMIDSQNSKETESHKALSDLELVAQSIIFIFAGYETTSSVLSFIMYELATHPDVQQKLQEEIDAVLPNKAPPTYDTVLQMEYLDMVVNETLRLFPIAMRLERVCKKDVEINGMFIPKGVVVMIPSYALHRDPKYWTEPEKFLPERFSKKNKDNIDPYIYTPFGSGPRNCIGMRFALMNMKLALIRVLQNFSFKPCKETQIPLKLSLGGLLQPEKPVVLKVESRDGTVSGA
Chain of CYP2C19 (P33261 whole entry): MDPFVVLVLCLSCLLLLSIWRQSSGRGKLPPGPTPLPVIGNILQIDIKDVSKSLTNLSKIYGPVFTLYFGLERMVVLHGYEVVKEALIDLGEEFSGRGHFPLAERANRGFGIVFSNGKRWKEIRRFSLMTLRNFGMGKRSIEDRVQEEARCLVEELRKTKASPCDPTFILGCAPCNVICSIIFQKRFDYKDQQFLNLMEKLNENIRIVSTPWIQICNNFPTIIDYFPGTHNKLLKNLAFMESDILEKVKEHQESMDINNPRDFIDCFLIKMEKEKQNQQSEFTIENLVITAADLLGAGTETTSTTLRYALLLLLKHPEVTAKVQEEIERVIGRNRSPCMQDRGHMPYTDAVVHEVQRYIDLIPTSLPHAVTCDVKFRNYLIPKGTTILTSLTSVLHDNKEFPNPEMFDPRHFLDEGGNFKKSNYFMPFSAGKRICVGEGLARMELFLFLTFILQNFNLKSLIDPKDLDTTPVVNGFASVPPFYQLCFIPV

CCc1cc(/C(C)=N/OCc2ccc(C3CCCCC3)c(C(F)(F)F)c2)ccc1CN1CC(C(=O)O)C1 [siponimod]
CLint (CYP3A4) [1]: 5.607 µL/min/pmol
fmCYP3A4 ([1]; CYP2C9*1/*1): 0.175
fmCYP3A4 ([1]; CYP2C9*1/*2): 0.189
fmCYP3A4 ([1]; CYP2C9*1/*3): 0.287
fmCYP3A4 ([1]; CYP2C9*2/*2): 0.244
fmCYP3A4 ([1]; CYP2C9*2/*3): 0.343
fmCYP3A4 ([1]; fraction metabolized): 0.185
AUCinf ([2]; CYP2C9*1/*1): 70.5 (21.2) ng·hour/mL
t1/2 ([2]; CYP2C9*1/*1): 28.1 (18.5) h
AUCinf ([2]; CYP2C9*2/*3): 144 (15.7) ng·hour/mL
Cmax ([2]; CYP2C9*2/*3): 2.45 (13.1) ng/mL
t1/2 ([2]; CYP2C9*2/*3): 50.9 (31.7) h
AUCinf ([2]; CYP2C9*3/*3): 271 (22.4) ng·hour/mL
Cmax ([2]; CYP2C9*3/*3): 2.35 (29.0) ng/mL
t1/2 ([2]; CYP2C9*3/*3): 126 (12.7) h
In vitro intrinsic clearance (CYP2B6) [3]: 0.733 µL/min/pmol
fmCYP2B6 ([3]; fraction metabolized): 0.004
AUC(0–24 h) ([4]; 0.3 mg solution p.o. q.d.): 97.9 (19) ng·hour/mL
Cmin ([4]; 0.3 mg solution p.o. q.d.): 2.83 (27) ng/mL
Cmax ([4]; 0.3 mg solution p.o. q.d.): 5.13 (16; 4.76–5.86) ng/mL
AUC(0–24 h) ([4]; 1 mg solution p.o. q.d.): 282 (16) ng·hour/mL
Cmin ([4]; 1 mg solution p.o. q.d.): 7.74 (20) ng/mL
Cmax ([4]; 1 mg solution p.o. q.d.): 14.9 (10; 14.0–15.9) ng/mL
AUC(0–24 h) ([4]; 2.5 mg capsule p.o. q.d.): 692 (45) ng·hour/mL
Cmin ([4]; 2.5 mg capsule p.o. q.d.): 15.2 (120) ng/mL
Cmax ([4]; 2.5 mg capsule p.o. q.d.): 38.3 (37; 29.1–47.4) ng/mL
AUC(0–24 h) ([4]; 10 mg capsule p.o. q.d.): 2,580 (24) ng·hour/mL
Cmin ([4]; 10 mg capsule p.o. q.d.): 70.6 (29) ng/mL
Cmax ([4]; 10 mg capsule p.o. q.d.): 147 (24; 126–168) ng/mL
AUC(0–24 h) ([4]; 20 mg capsule p.o. q.d.): 6,370 (23) ng·hour/mL
Cmin ([4]; 20 mg capsule p.o. q.d.): 166 (88) ng/mL
Cmax ([4]; 20 mg capsule p.o. q.d.): 359 (17; 325–394) ng/mL
fmCYP2C19 ([5]; fraction metabolized): 0.001
CLint (CYP2C19) ([5]; retrograde calculator from CL 3.12 L/hour, fu(mic) set to 1): 0.593 µL/min/pmol
fmCYP2C9 ([6]; CYP2C9*1/*1): 0.804
fmCYP2C9 ([6]; CYP2C9*1/*2): 0.788
fmCYP2C9 ([6]; CYP2C9*1/*3): 0.678
fmCYP2C9 ([6]; CYP2C9*2/*2): 0.727
fmCYP2C9 ([6]; CYP2C9*2/*3): 0.616
t1/2 [7, 10]: 33.21 (28) h
AUCinf [7, 10]: 89.3 (20; 79.2–99.4) ng·hour/mL
Cmax [7, 10]: 2.26 (6; 2.17–2.34) ng/mL
Tmax [7, 10]: 5 (4.00–8.00) h
t1/2 ([7]; 1 mg solution p.o. single dose): 45.7 (26) h
AUCinf ([7]; 1 mg solution p.o. single dose): 349 (28; 292–406) ng·hour/mL
Cmax ([7]; 1 mg solution p.o. single dose): 7.43 (42; 5.37–9.50) ng/mL
Tmax ([7]; 1 mg solution p.o. single dose): 5 (4.00–15.7) h
t1/2 [7, 11]: 29.3 (17) h
AUCinf [7, 11]: 745 (25; 632–858) ng·hour/mL
Cmax [7, 11]: 19.3 (19; 17.1–21.5) ng/mL
Tmax [7, 11]: 6 (4.00–8.00) h
t1/2 [7, 12]: 27.0 (22) h
AUCinf [7, 12]: 766 (36; 598–935) ng·hour/mL
Cmax [7, 12]: 21.9 (35; 16.7–27.0) ng/mL
Tmax [7, 12]: 4 (3.00–8.00) h
t1/2 ([7]; 5 mg capsule p.o. single dose): 31.3 (19) h
AUCinf ([7]; 5 mg capsule p.o. single dose): 1,260 (20; 1,149–1,384) ng·hour/mL
Cmax ([7]; 5 mg capsule p.o. single dose): 38.5 (21; 33.5–41.5) ng/mL
Tmax ([7]; 5 mg capsule p.o. single dose): 3 (2.00–8.00) h
t1/2 ([7]; 10 mg capsule p.o. single dose): 32.0 (17) h
AUCinf ([7]; 10 mg capsule p.o. single dose): 2,710 (14; 2,507–2,915) ng·hour/mL
Cmax ([7]; 10 mg capsule p.o. single dose): 77.3 (25; 64.8–89.7) ng/mL
Tmax ([7]; 10 mg capsule p.o. single dose): 5 (3.82–16.0) h
t1/2 [7, 13]: 42.3 (38) h
AUCinf [7, 13]: 4,230 (25; 3,666–4,792) ng·hour/mL
Cmax [7, 13]: 111 (32; 93.7–128.4) ng/mL
Tmax [7, 13]: 4 (2.00–8.00) h
t1/2 ([7]; 25 mg capsule p.o. single dose): 47.7 (20) h
AUCinf ([7]; 25 mg capsule p.o. single dose): 8,140 (24; 6,987–9,302) ng·hour/mL
Cmax ([7]; 25 mg capsule p.o. single dose): 217 (29; 180–254) ng/mL
Tmax ([7]; 25 mg capsule p.o. single dose): 3.50 (1.50–12.0) h
t1/2 ([7]; 75 mg capsule p.o. single dose): 56.7 (12) h
Cmax ([7]; 75 mg capsule p.o. single dose): 491 (51; 346–637) ng/mL
Tmax ([7]; 75 mg capsule p.o. single dose): 6 (2.00–24.00) h
elimination half‐life (t1/2), range [7]: 22 to 38 h
mean elimination half‐life (t1/2) [7]: ~ 30 hours
lower total body clearance from plasma vs CYP2C9*1/*1 ([8]; CYP2C9*1/*3): 35–38%
lower total body clearance from plasma vs CYP2C9*1/*1 ([8]; CYP2C9*2/*2): 20%
lower total body clearance from plasma vs CYP2C9*1/*1 ([8]; CYP2C9*2/*3): 45–48%
lower total body clearance from plasma vs CYP2C9*1/*1 ([8]; CYP2C9*3/*3): 74%
CLint (CYP2C8) [9]: 2.941 µL/min/pmol
fmCYP2C8 ([9]; fraction metabolized): 0.017

Reference: publication PMC6851657 (Clinical Pharmacology and Therapeutics, 2019)
